# Source: PubChem BioAssay AID624431 (The Scripps Research Institute Molecular Screening Center, 2012)
# The other results are listed elsewhere or left out. The source made the active and inactive calls.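 The calls were made as follows: active = mean inhibition over triplicates exceeds the hit threshold derived for the earlier primary screening run (cut at about 25% in these data); inactive = the rest.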
# Molecular target: Arf-GAP with SH3 domain, ANK repeat and PH domain-containing protein 1 (Homo sapiens) (UniProt Q9ULH1)
# Sequence (Q9ULH1 325-724 limits assumed): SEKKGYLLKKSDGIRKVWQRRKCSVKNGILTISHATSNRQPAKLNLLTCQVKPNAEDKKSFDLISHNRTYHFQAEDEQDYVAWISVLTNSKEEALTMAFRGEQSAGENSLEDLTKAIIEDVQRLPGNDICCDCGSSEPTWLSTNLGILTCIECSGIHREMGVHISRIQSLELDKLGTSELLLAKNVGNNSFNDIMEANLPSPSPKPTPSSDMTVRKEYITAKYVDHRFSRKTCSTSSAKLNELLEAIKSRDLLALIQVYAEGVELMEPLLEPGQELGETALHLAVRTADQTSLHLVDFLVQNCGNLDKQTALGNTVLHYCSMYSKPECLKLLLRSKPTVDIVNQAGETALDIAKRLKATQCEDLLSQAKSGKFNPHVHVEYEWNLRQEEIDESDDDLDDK
# Assay: ASAP1 GAP activity inhibitors, confirmation, biochemical, fluorescence polarization, human, triplicate (AID 624431)
# Settings: ASAP1-stimulated Arf1 GTPase, GDP fluorescence polarization; at 16.5 µM; hits give high values
# Outline: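 Medium: HEPES-based assay buffer at pH 7.5; System: purified ASAP1 fragment 325-724; Reagent: Arf1 Δ17-GTP substrate; Read-out basis: % inhibition vs no-ASAP1 controls; Times: 20-min ASAP1–compound and 120-min Arf1-GTP steps at 25 °C, 60-min tracer; Detection: FP readout via GDP Alexa 633 tracer displacement from antibody.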
row,Compound,inhibition
1,COC(=O)c1ccc(NCC(=O)c2ccccc2)cc1,-2.85% (inactive)
2,CC(=O)Nc1cc(-c2ccc(N3CCN(C)CC3)cc2)cn2c(-c3cccc(C(=O)N(C)C)c3)cnc12,69.3% (active)
3,CC(=O)c1cccc(-c2cnc3c(NC=O)cc(-c4ccc(N5CCN(C)CC5)cc4)cn23)c1,77.7% (active)
4,COc1ccc(/C=N/Nc2ncnc3sc4c(c23)CCCC4)cc1O,26.2% (active)
5,Cc1ccc2nc(SCC(=O)N3CC(C)OC(C)C3)nc(=O)n2c1 (stereo unspecified),54.1% (active)
6,OCCNc1nc(Nc2ccc(Cl)c(Cl)c2)nc2ccccc12,26.6% (active)
7,COc1cc(/C=N/Nc2nn3cnnc3c3ccccc23)cc(OC)c1OC,39% (active)
8,O=C(NC1=CC(=O)c2ccccc2C1=O)c1ccccc1,13.6% (inactive)
9,c1ccc(-c2cc(-c3nnc4sc(-c5ccccn5)nn34)[nH]n2)cc1,33% (active)
10,N#Cc1cc([N+](=O)[O-])ccc1Oc1cccc(/C=N/NC(=O)c2ccc(Cl)cc2)c1,31.5% (active)
11,CCN(CC)c1ccc2cc(C(N)=O)/c(=N\NC(=O)c3ccncc3)oc2c1,87.2% (active)
12,COc1ccc(C(CNC(=O)c2cccc(S(=O)(=O)Nc3ccccc3Cl)c2)N2CCOCC2)cc1 (stereo unspecified),16.6% (inactive)
13,C=CCNc1nc(N)c(C(=C(C#N)C#N)c2ccccc2)s1,13.1% (inactive)
14,O=c1/c(=C/c2ccc(CNS(=O)(=O)c3ccccc3)o2)sc2n1CCN=2,-9.13% (inactive)
15,Cc1cccc(-n2ncc(Cl)c(Cl)c2=O)c1,-3.51% (inactive)
16,CCOC(=O)c1ccc(Nc2cc3ccccc3c(=O)[nH]2)cc1,9.9% (inactive)
17,C=CCC[C@@H](CCCCC)OC(=O)/C=C/[C@@H](O)[C@H](O)C[C@H](O)CC=C,1.35% (inactive)
18,COc1ccc(-n2nnnc2SCC(=O)c2ccc(OC)c(OC)c2)cc1,30.7% (active)
19,CC(=O)Nc1cc(-c2ccc(N3CCN(C)CC3)cc2)cn2c(-c3ccc(F)cc3)cnc12,40.5% (active)
20,CCN1CCN(CCNC(=O)c2ccc3c(c2)NC(=O)/C(=C\c2ccc(OC)c(OC)c2)S3)CC1,94% (active)
21,CC(=O)N(C1=C(Cl)C(=O)c2ccccc2C1=O)c1ccc(C(=O)O)cc1,22.3% (inactive)
